Assay results published in PMC10041147 (RSC Advances, 2023).

How the values were obtained:
[1] = molecular target: T1, Pseudomonas aeruginosa lectin LecA (Pseudomonas aeruginosa, UniProt Q05097); assay: Electrochemical; settings: LecA sensor, n.b. = no binding; for K d from CV: cyclic voltammetry; for K d from DPV: differential pulse voltammetry
T1 sequence (Q05097 1-122): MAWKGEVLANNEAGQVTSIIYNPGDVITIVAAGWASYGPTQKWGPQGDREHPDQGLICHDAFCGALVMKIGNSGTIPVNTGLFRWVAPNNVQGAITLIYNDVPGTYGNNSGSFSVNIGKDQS
Summary of the method: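 P. aeruginosa LecA (commercial, ≥70%) coupled at 10 μM for 1 h to an EDC/NHS-activated MUA/DTT layer on a gold nanoparticle–graphene screen-printed electrode, then blocked 30 min with 1% BSA. Sugars titrated in 10 mM PBS with 1 mM CaCl2 and 1 mM MnCl2. Read in 25 mM [Fe(CN)6]3−/4− with 0.2 M KCl at 25 °C. CV: −0.2 to 0.8 V, 0.05 V s−1. DPV: −0.2 to 0.5 V. Reduction-peak Δip fitted to a one-site model.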

LecA = settings: n.b. = no binding, no reference given; cited from earlier work
ConA = settings: read-out: Reported Kd; cited from earlier work

| Compound | K d from CV [1] | K d from DPV [1] | Reported Kd (LecA) | Kd (ConA) [µM] |
| --- | --- | --- | --- | --- |
| mannan [mannan (4)] | n.b. | n.b. | n.b. | 3 |
| OC[C@H]1OC(O)[C@@H](O)[C@@H](O)[C@@H]1O (some centres unmarked) [mannose (3), mannose] | n.b. | n.b. | n.b. | 57 |
